ChEMBL document CHEMBL4513216, “Probing the Open Global Health Chemical Diversity Library for Multistage-Active Starting Points for Next-Generation Antimalarials” (ACS Infect Dis, 2020)

Assay: Toxicity liver stage against HepG2, at 10uM
Type: cell-based
Parameters: test concentration 10 uM, cell line HepG2-A16-CD81EGFP
Conditions: human, HepG2-A16-CD81EGFP cells; read-out: INHIBITION
How it was run: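 Uninfected HepG2-A16-CD81EGFP cells, 3 × 10^3 per well, 1536-well, plated on prespotted compound at 10 μM final, parasite-free screening media added to match infected plates; puromycin 10 μM positive, DMSO 0.5% negative; run in parallel with 48 h PbLuc assay at 37 °C, 5% CO2; viability by CellTiter-Glo luminescence, normalized to controls.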

CC1(C)CNC(=O)CN(C(=O)CCc2ccccc2)C1
cytotoxicity at 10 µM: -8.57%

O=C1CN(S(=O)(=O)CC(F)(F)F)CC(O)CN1CCCc1ccccc1 (stereo unspecified)
cytotoxicity at 10 µM: -7.99%

O=C(Nc1cnc(Oc2ccccc2F)nc1)C1CC1
cytotoxicity at 10 µM: 0.0701%

COc1ccc(C(C)N(C)Cc2c(C(C)C)[nH]c3ncccc23)cc1 (stereo unspecified)
cytotoxicity at 10 µM: -7.99%

CCCn1nc(C)c(C(=O)N(C)[C@@H]2CC[C@@H](OC)[C@@H]2O)c1C
cytotoxicity at 10 µM: 4.36%

CN1CCC(c2cc(CCO)ncn2)C1 (stereo unspecified)
cytotoxicity at 10 µM: 4.87%

Cc1nc(C2CCCN2C(=O)c2ccccc2)ncc1C(N)=O (stereo unspecified)
cytotoxicity at 10 µM: -1.47%

CCc1ccc2c(c1)C(CCNC(=O)CSC(F)(F)F)C(=O)N2 (stereo unspecified)
cytotoxicity at 10 µM: -45.5%

CC(C)C(=O)Nc1cccc(OCC(=O)NCc2ccccc2F)c1
cytotoxicity at 10 µM: -6.19%

CN(Cc1ccc2c(c1)OCO2)Cc1cscn1
cytotoxicity at 10 µM: -11.1%

CS(=O)(=O)NCCC(=O)Nc1ccccc1N1CCc2ccccc21
cytotoxicity at 10 µM: 11.9%

COC(C)c1noc(CN(C)c2ncccn2)n1 (stereo unspecified)
cytotoxicity at 10 µM: 7.33%

CCC1CN(C)c2ccccc2CN1CCn1cncn1 (stereo unspecified)
cytotoxicity at 10 µM: 9.4%

COC(=O)c1ccc(N2CCN(C(=O)CC(F)(F)F)C(C)C2)cc1 (stereo unspecified)
cytotoxicity at 10 µM: 4.42%

Cc1ccccc1CC(=O)NS(=O)(=O)c1cccc2cnccc12
cytotoxicity at 10 µM: -0.601%

Cc1ccc(C(=O)NCCCN(C)S(C)(=O)=O)c(=O)[nH]1
cytotoxicity at 10 µM: -5.89%

COc1cc(CN(C)C(=O)NCc2ccccn2)ccc1SC
cytotoxicity at 10 µM: -8.42%

COc1ccc(CCNC2CCCN(c3ccc(C)nn3)C2)cc1 (stereo unspecified)
cytotoxicity at 10 µM: -3.65%

CCC(CC)c1cc(CNC(=O)N2CCC(CO)CC2)on1
cytotoxicity at 10 µM: 3.76%

CCc1nc(CN2CCCN(c3cnc4ccccc4n3)CC2)no1
cytotoxicity at 10 µM: 22%

COCCCN(C)C(=O)c1cccc(Nc2cnccn2)c1
cytotoxicity at 10 µM: -8.43%

CC(=O)N1CCN(c2ccnc3c(F)cc(Br)cc23)CC1
cytotoxicity at 10 µM: 13.6%

O=C(c1ccc2[nH]ccc2c1)N1CCCCC1c1nc[nH]n1 (stereo unspecified)
cytotoxicity at 10 µM: -9.04%

Cc1nc2n(n1)CC(NCC(=O)NCCC1=CCCCC1)CC2 (stereo unspecified)
cytotoxicity at 10 µM: -9.36%

CC(NCC1CCN(CCO)CC1)c1cccc(Cl)c1 (stereo unspecified)
cytotoxicity at 10 µM: -12.5%

CC(NC(=O)Nc1nccs1)C(=O)NC1CCCC1 (stereo unspecified)
cytotoxicity at 10 µM: 1.87%

O=C(NCc1cccc(F)c1)Nc1ccn(CCN2CCOCC2)n1
cytotoxicity at 10 µM: -8.45%

CCc1ncc(C(=O)NC(C)(C)C(=O)OC)s1
cytotoxicity at 10 µM: 5.01%

Cc1cnn(CCNCc2c(C)nn(-c3ccccc3)c2C)c1
cytotoxicity at 10 µM: -14.1%

O=S(=O)(NCc1ccc(S(=O)(=O)N2CCCC2)s1)c1cc(Cl)cc(Cl)c1
cytotoxicity at 10 µM: -11.1%

CC(NCCN1CCC(N(C)C)CC1)c1ccc(F)cc1N(C)C (stereo unspecified)
cytotoxicity at 10 µM: -13%

CCCc1nn(Cc2ccc(Br)s2)c(=O)o1
cytotoxicity at 10 µM: 3.81%

COc1ccc(C(C)N2CCC(CO)CC2)cc1Cl (stereo unspecified)
cytotoxicity at 10 µM: -51.1%

Cc1nn(C)c(N(C)C)c1CNCc1cccnc1
cytotoxicity at 10 µM: 6%

Cc1cccc(C(=O)N2CCN(S(C)(=O)=O)[C@@H](C)C2)c1C
cytotoxicity at 10 µM: 3.46%

CC(C)O[C@@H]1CC[C@H]2[C@H]1OCCN2C(=O)c1nn(C)c2ccccc12
cytotoxicity at 10 µM: -0.824%

c1ccc(CN2C[C@@H]3OCCN(c4cccnc4)[C@@H]3C2)nc1
cytotoxicity at 10 µM: -72.8%

COCCC1COC2(CCN(C(=O)c3ccccc3)CC2)C1 (stereo unspecified)
cytotoxicity at 10 µM: -87.5%

Cc1nc(NCC2CC2)nc2c1COCC21CCN(CC(=O)N(C)C)C1 (stereo unspecified)
cytotoxicity at 10 µM: -78.5%

COCCO[C@H]1CCN(C(=O)c2ccsc2)[C@H]1Cc1ccncc1
cytotoxicity at 10 µM: -75.4%

Cc1noc(C)c1CN1CC[C@H]2C[C@H](c3nccs3)O[C@@H]2C1
cytotoxicity at 10 µM: -70.7%

c1ccc(CO[C@H]2CC[C@H]3[C@H]2OCCN3CCN2CCCCC2)nc1
cytotoxicity at 10 µM: -7.16%

CO[C@@H]1CO[C@@]2(CCCN(S(=O)(=O)c3ccccc3)C2)C1
cytotoxicity at 10 µM: -79.8%

CC1=N[C@@]2(CC[C@@H]3CN(S(=O)(=O)CC(C)C)C[C@@H]32)C(=O)N1CC(C)C
cytotoxicity at 10 µM: -1.34%

CS(=O)(=O)N1CCC(c2nnc3ccc(C(=O)N4CCCC4)cn23)C1 (stereo unspecified)
cytotoxicity at 10 µM: 1.47%

Cc1nn(C)cc1-c1ccnc(N2CCN(c3cnccn3)CC2)n1
cytotoxicity at 10 µM: 7.26%

COCCN(C)C(C(=O)O)c1ccc(F)c(Cl)c1 (stereo unspecified)
cytotoxicity at 10 µM: 12.2%

CN(CCO)C[C@@H]1CN(C(=O)Cc2ccc3ccccc3c2)C[C@@H]1CO
cytotoxicity at 10 µM: -1.96%

COc1ccccc1N1CCN(Cc2nccc(OC)c2OC)CC1=O
cytotoxicity at 10 µM: -4%

CCN(Cc1noc(C)n1)C(=O)C(c1cccc(C)c1)N(C)C (stereo unspecified)
cytotoxicity at 10 µM: -1.34%

Cn1ccnc1-c1cn(CCc2nnc(N)s2)nn1
cytotoxicity at 10 µM: -4.3%

Cc1cc(NCc2ccc(C#N)cc2)n2nc(C)cc2n1
cytotoxicity at 10 µM: -10.9%

COC(=O)c1cc(OCC2CCC2)cc(C(=O)NCC(C)(C)O)c1
cytotoxicity at 10 µM: 4.01%

CN(CCc1ccccc1)Cc1cc(C(=O)N2CCSCC2)no1
cytotoxicity at 10 µM: 3.88%

COc1ccc2c(CN3CCCN(Cc4ccncc4)CC3)n[nH]c2c1
cytotoxicity at 10 µM: -4.32%

COC(=O)CNCC1(O)CCCN(Cc2cccc(F)c2F)C1=O (stereo unspecified)
cytotoxicity at 10 µM: -6.87%

COc1cccc(CCC2CCCN(C(=O)c3ccc(=O)n(C)n3)C2)c1 (stereo unspecified)
cytotoxicity at 10 µM: 4.34%

COc1cccn(CC(=O)N(C)CCC2CCOCC2)c1=O
cytotoxicity at 10 µM: -19%

C[C@@H]1CN(CCOCc2ccccc2)CC[C@@]1(O)C1CCC1
cytotoxicity at 10 µM: 1.4%

COc1ccc2c(CN3CCN(Cc4cccc(F)c4)CC3)n[nH]c2c1
cytotoxicity at 10 µM: -1.86%

CSCC1CCN(c2nc(N)ncc2C)CC1
cytotoxicity at 10 µM: -5.2%

Cc1ccc(CN2C(=O)OCC2CO)c2ccccc12 (stereo unspecified)
cytotoxicity at 10 µM: -5.21%

O=C(O)c1ccnc(-c2ccnc(N3CCC4(CCO4)CC3)n2)c1
cytotoxicity at 10 µM: -10.7%

COCc1cc(CNC(=O)c2cc(NC(C)=O)ccc2Cl)n[nH]1
cytotoxicity at 10 µM: 5.3%

CC(C)n1cc(CN(C)C[C@@H]2CCCN3CCCC[C@H]23)cn1
cytotoxicity at 10 µM: 0.276%

O=C(COCC(F)(F)C(F)F)N1CCC(c2ncc[nH]2)CC1
cytotoxicity at 10 µM: -53.9%

CCC(CO)N(Cc1ccsc1)Cc1ccc(-c2ccn[nH]2)s1 (stereo unspecified)
cytotoxicity at 10 µM: -1.37%

COCC(=O)N1CCC2(CCCN(Cc3cc(OC)ccc3F)C2)C1 (stereo unspecified)
cytotoxicity at 10 µM: -1.62%

COCCN1CCCC2(CCN(C(=O)c3cnc(O)cn3)C2)C1=O (stereo unspecified)
cytotoxicity at 10 µM: 0.0942%

CS(=O)(=O)N[C@H]1CN(C(=O)CCc2ccco2)C[C@@H]1C1CC1
cytotoxicity at 10 µM: 2.7%

Cc1nc(NC(=O)NC2CC(=O)N(C)C2)nn1C(C)C (stereo unspecified)
cytotoxicity at 10 µM: -8.15%

Cc1cc(CC(C)NC(=O)COc2ccc(F)cc2F)[nH]n1 (stereo unspecified)
cytotoxicity at 10 µM: -49%

CCc1nnc(CN2CCN(c3cccc(OC)c3)C(=O)C2)o1
cytotoxicity at 10 µM: 18.4%

CN(Cc1ccccn1)C(C(=O)O)c1ccc2c(c1)OCO2 (stereo unspecified)
cytotoxicity at 10 µM: 1.16%

CC(C)CNC(=O)CN(C)S(C)(=O)=O
cytotoxicity at 10 µM: 13.7%

CN1CCN(C(=O)C2CN(Cc3cc4ccccc4o3)CCN2)CC1 (stereo unspecified)
cytotoxicity at 10 µM: -8.2%

CCC(C)N(Cc1ccncc1)C(=O)CCC(=O)OC (stereo unspecified)
cytotoxicity at 10 µM: -14.5%

CCCn1ncc(C(=O)N(C)Cc2cc(C3CC3)[nH]n2)c1C
cytotoxicity at 10 µM: -4.65%

CNC(=O)c1cccc(C2CNCCN2C(C)=O)c1 (stereo unspecified)
cytotoxicity at 10 µM: 0.384%

CN1CCN(C2CCN(CCOc3ccccc3)CC2)C1=O
cytotoxicity at 10 µM: -2.15%

CCn1cc(CN2CCCN(C(=O)CCN3CCCC3=O)CC2)cn1
cytotoxicity at 10 µM: 0.428%

Cc1ccsc1CNC(=O)CCc1c(C)nc2cc(O)nn2c1C
cytotoxicity at 10 µM: -7.01%

CC1CCN(CCNC(=O)c2scnc2Cl)CC1
cytotoxicity at 10 µM: -4.2%

COc1c(CNC2CCN(c3ccccn3)CC2)c(C(C)C)nn1C
cytotoxicity at 10 µM: -8.06%

CCc1nc(C2CCCN2C(=O)CCc2nc(C(C)(C)C)no2)no1 (stereo unspecified)
cytotoxicity at 10 µM: -0.819%

Cc1nc(C)n(CC2CCCN2CC(=O)Nc2cc(C)on2)n1 (stereo unspecified)
cytotoxicity at 10 µM: -2.11%

CC(C)Cc1cc(NC(=O)c2ccc(=O)[nH]n2)n(C)n1
cytotoxicity at 10 µM: -10.1%

NC(=O)NCC1CCCCN1C(=O)c1cccc(C(F)(F)F)c1 (stereo unspecified)
cytotoxicity at 10 µM: -7.32%

COCCCNC(=O)CN(C)C(=O)c1cc(C)ccc1O
cytotoxicity at 10 µM: -6.81%

O=C(Nc1ccc(CCN2CCC(O)CC2)cc1)C1CCOCC1
cytotoxicity at 10 µM: -8.08%

CC(C)(C)c1nnc(CN2CCOC(Cn3cncn3)C2)o1 (stereo unspecified)
cytotoxicity at 10 µM: -1.5%

Cc1cc(C)n(CC2CN(Cc3cscn3)CCO2)n1 (stereo unspecified)
cytotoxicity at 10 µM: -2.68%

CC(C)Oc1ncccc1CNC(=O)N1CCC(C(N)=O)C1 (stereo unspecified)
cytotoxicity at 10 µM: -6.08%

Cc1ccc(C2CCCN2Cc2nc3c(cnn3C)c(=O)[nH]2)cc1C (stereo unspecified)
cytotoxicity at 10 µM: -0.858%

CCN(CC1CCCO1)C(=O)Nc1ccc(F)cc1OC (stereo unspecified)
cytotoxicity at 10 µM: -8.98%

COCCCN1CCc2cncnc2C1
cytotoxicity at 10 µM: -9.68%

Cc1noc(Cl)c1CCC(=O)N1CCc2sccc2C1
cytotoxicity at 10 µM: 2.65%

CC(NCc1ccc(F)cc1)c1ccc(OCC(=O)NC2CC2)cc1 (stereo unspecified)
cytotoxicity at 10 µM: 3.99%

Cc1nc(C)n(C2CCCN(C(=O)c3csc(C(C)C)n3)C2)n1 (stereo unspecified)
cytotoxicity at 10 µM: -1.72%

COc1ccc(CN2CCN(C(C)c3nc(C4CC4)no3)CC2)cc1 (stereo unspecified)
cytotoxicity at 10 µM: 4.31%

Cc1nccc(C2(C)CCCNC2)n1 (stereo unspecified)
cytotoxicity at 10 µM: 9.22%

COc1ccc(CN2CCn3cc(CN4CCN(C)CC4)nc3C2)cc1
cytotoxicity at 10 µM: -0.00161%

COCCN1CCO[C@H]2CN(Cc3cc[nH]n3)C[C@H]21
cytotoxicity at 10 µM: -105%

COCCN1CCC2(C1)c1ccccc1S(=O)(=O)N2C (stereo unspecified)
cytotoxicity at 10 µM: 11.4%

O=C([C@@H]1COC[C@H]2CN(C3CCCC3)C[C@H]21)N1CCCCO1
cytotoxicity at 10 µM: -1.11%

Fc1cnc(N2CCCC3(CCN(Cc4ccoc4)C3)C2)nc1 (stereo unspecified)
cytotoxicity at 10 µM: -80.6%

O=C(c1ccncc1)N1CCC2(CCCN(c3ncc(F)cn3)C2)C1 (stereo unspecified)
cytotoxicity at 10 µM: -105%

Cn1ncc2c(NC3CCC(N)CC3)nc(C(C)(C)C)nc21 (stereo unspecified)
cytotoxicity at 10 µM: 8%

Cn1cc(CCC(=O)N2C[C@@H]3CC[C@H]2CN(Cc2cccnc2)C3)cn1
cytotoxicity at 10 µM: -12.4%

CC(C)(C)c1ccc(OCC(=O)O)c(CN2C[C@H]3CC(O)C[C@H]3C2)c1 (stereo partly specified)
cytotoxicity at 10 µM: 3.46%

Cc1nc[nH]c1CN1C[C@H]2CC[C@@H](C1)N(C(=O)CCn1cncn1)C2
cytotoxicity at 10 µM: 1.15%
